# Test results as given in ChEMBL document CHEMBL1132232, “7alpha-Iodo and 7alpha-fluoro steroids as androgen receptor-mediated imaging agents” (J Med Chem, 1999).
# Columns and labels:
# Rattus norvegicus [1] = test: Distribution of tissue Radioactivity following Intravenous injection into castrated male rat lung at 0.5 hours time; type: ADME, organism-based; conditions: in vivo
# Method in brief: (§1)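 Male Sprague–Dawley rats, about 250 g, were castrated and injected the next day via the tail vein with 5.4 μCi (2.4 pmol) of 125I tracer in ethanol/saline (1:4). There were 5–6 rats per group. At 0.5, 1, 2 or 4 h, rats were ether-anesthetized and killed by exsanguination. Tissues were dissected, weighed and counted, giving % injected dose/g and prostate/blood ratios.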
# Rattus norvegicus [2] = test: Distribution of tissue Radioactivity following Intravenous injection into castrated male rat prostate/blood at 2 hours time; type: ADME, organism-based; conditions: other tissue; method in brief: as §1
# Rattus norvegicus [3] = test: Distribution of tissue Radioactivity following subcutaneous injection of […] of 5-alpha-DHT 15 min before the administration of the [125I]- tracer castrated male rat blood at 1 hour time; type: ADME, organism-based; conditions: in vivo, sc
# Method in brief: (§2)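 Castrated male Sprague–Dawley rats, about 250 g, received 5α-DHT subcutaneously in propylene glycol/saline (3:2) 15 min before a tail-vein 125I tracer (5.4 μCi, 2.4 pmol, in ethanol/saline 1:4). There were 5–6 rats per group. At 1 h, rats were ether-anesthetized and exsanguinated. Tissues were weighed and counted as % injected dose/g, plus the prostate/blood ratio.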
# Rattus norvegicus [4] = test: Distribution of tissue Radioactivity following Intravenous injection into castrated male rat prostate at 2 hours time; type: ADME, organism-based, Prostate gland; conditions: in vivo; method in brief: as §1
# Rattus norvegicus [5] = test: Distribution of tissue Radioactivity following Intravenous injection into castrated male rat spleen at 2 hours time; type: ADME, organism-based; conditions: in vivo; method in brief: as §1
# Rattus norvegicus [6] = test: Distribution of tissue Radioactivity following Intravenous injection into castrated male rat lung at 2 hours time; type: ADME, organism-based; conditions: in vivo; method in brief: as §1
# Rattus norvegicus [7] = test: Distribution of tissue Radioactivity following Intravenous injection into castrated male rat spleen at 0.5 hours time; type: ADME, organism-based; conditions: in vivo; method in brief: as §1
# Rattus norvegicus [8] = test: Distribution of tissue Radioactivity following Intravenous injection into castrated male rat kidney at 1 hour time; type: ADME, organism-based; conditions: in vivo; method in brief: as §1
# Rattus norvegicus [9] = test: Distribution of tissue Radioactivity following Intravenous injection into castrated male rat prostate/blood at 4 hours time; type: ADME, organism-based; conditions: in vivo; method in brief: as §1
# Rattus norvegicus [10] = test: Distribution of tissue Radioactivity following Intravenous injection into castrated male rat blood at 1 hour time; type: ADME, organism-based; conditions: in vivo; method in brief: as §1
# Rattus norvegicus [11] = test: Distribution of tissue Radioactivity following subcutaneous injection of […] of 5-alpha-DHT 15 min before the administration of the [125I]- tracer castrated male rat lung at 1 hour time; type: ADME, organism-based; conditions: in vivo, sc; method in brief: as §2
# Rattus norvegicus [12] = test: Distribution of tissue Radioactivity following Intravenous injection into castrated male rat muscle at 2 hours time; type: ADME, organism-based; conditions: in vivo; method in brief: as §1
# Rattus norvegicus [13] = test: Distribution of tissue Radioactivity following Intravenous injection into castrated male rat blood at 4 hours time; type: ADME, organism-based; conditions: in vivo; method in brief: as §1
# Rattus norvegicus [14] = test: Distribution of tissue radioactivity following subcutaneous injection of […] of 5-alpha-DHT 15 min before the administration of the [125I] tracer castrated male rat prostate 1 hour time; type: ADME, organism-based, Prostate gland; conditions: in vivo, sc
# Rattus norvegicus [15] = test: Distribution of tissue Radioactivity following Intravenous injection into castrated male rat fat at 0.5 hours time; type: ADME, organism-based, Adipose tissue; conditions: in vivo; method in brief: as §1
# Rattus norvegicus [16] = test: Distribution of tissue Radioactivity following Intravenous injection into castrated male rat spleen at 4 hours time; type: ADME, organism-based; conditions: in vivo; method in brief: as §1
# Rattus norvegicus [17] = test: Distribution of tissue Radioactivity following Intravenous injection into castrated male rat fat at 4 hours time; type: ADME, organism-based, Adipose tissue; conditions: in vivo; method in brief: as §1
# Rattus norvegicus [18] = test: Distribution of tissue Radioactivity following Intravenous injection into castrated male rat muscle at 0.5 hours time; type: ADME, organism-based; conditions: in vivo; method in brief: as §1
# Rattus norvegicus [19] = test: Distribution of tissue Radioactivity following Intravenous injection into castrated male rat blood at 0.5 hours time; type: ADME, organism-based; conditions: in vivo; method in brief: as §1
# Rattus norvegicus [20] = test: Distribution of tissue Radioactivity following Intravenous injection into castrated male rat lung at 1 hour time; type: ADME, organism-based; conditions: in vivo; method in brief: as §1
# Rattus norvegicus [21] = test: Distribution of tissue Radioactivity following Intravenous injection into castrated male rat prostate at 1 hours time; type: ADME, organism-based, Prostate gland; conditions: in vivo; method in brief: as §1
# Rattus norvegicus [22] = test: Distribution of tissue Radioactivity following Intravenous injection into castrated male rat fat at 1 hour time; type: ADME, organism-based, Adipose tissue; conditions: in vivo; method in brief: as §1
# Rattus norvegicus [23] = test: Distribution of tissue Radioactivity following subcutaneous injection of […] of 5-alpha-DHT 15 min before the administration of the [125I]- tracer castrated male rat spleen at 1 hour time; type: ADME, organism-based; conditions: in vivo, sc; method in brief: as §2
# Rattus norvegicus [24] = test: Distribution of tissue Radioactivity following Intravenous injection into castrated male rat kidney at 2 hours time; type: ADME, organism-based; conditions: in vivo; method in brief: as §1
# Rattus norvegicus [25] = test: Distribution of tissue Radioactivity following Intravenous injection into castrated male rat spleen at 1 hour time; type: ADME, organism-based; conditions: in vivo; method in brief: as §1
# Rattus norvegicus [26] = test: Distribution of tissue Radioactivity following subcutaneous injection of […] of 5-alpha-DHT 15 min before the administration of the [125I]- tracer castrated male rat fat at 1 hour time; type: ADME, organism-based, Adipose tissue; conditions: in vivo, sc; method in brief: as §2
smiles,measurement,setting,value
C[C@]12CCC(=O)CC1C[C@@H](I)[C@@H]1[C@@H]2CC[C@@]2(C)[C@H]1CC[C@]2(C)O (stereo partly specified),Dose/g,Rattus norvegicus [1],0.22%
same,Biodistribution,Rattus norvegicus [2],1.43%
same,Dose/g,Rattus norvegicus [3],0.35%
same,Dose/g,Rattus norvegicus [4],0.44%
same,Biodistribution,Rattus norvegicus [5],0.15%
same,Biodistribution,Rattus norvegicus [6],0.24%
same,Dose/g,Rattus norvegicus [7],0.13%
same,Dose/g,Rattus norvegicus [8],0.27%
same,Dose/g,Rattus norvegicus [9],1.19%
same,Biodistribution,Rattus norvegicus [10],0.33%
same,Dose/g,Rattus norvegicus [11],0.28%
same,Dose/g,Rattus norvegicus [12],0.07%
same,Dose/g,Rattus norvegicus [13],0.37%
same,Biodistribution,Rattus norvegicus [14],0.23%
same,Biodistribution,Rattus norvegicus [15],0.2%
same,Dose/g,Rattus norvegicus [16],0.17%
same,Biodistribution,Rattus norvegicus [17],0.17%
same,Biodistribution,Rattus norvegicus [18],0.06%
same,Dose/g,Rattus norvegicus [19],0.3%
same,Biodistribution,Rattus norvegicus [20],0.24%
same,Dose/g,Rattus norvegicus [21],0.39%
same,Dose/g,Rattus norvegicus [22],0.25%
same,Dose/g,Rattus norvegicus [23],0.18%
same,Dose/g,Rattus norvegicus [24],0.25%
same,Biodistribution,Rattus norvegicus [25],0.16%
same,Biodistribution,Rattus norvegicus [26],0.29%
